Experimental data taken from ChEMBL document CHEMBL3826879, “Synthesis and biological evaluation of analogues of the potent ADAM8 inhibitor cyclo(RLsKDK) for the treatment of inflammatory diseases and cancer metastasis” (Bioorg Med Chem, 2016).
Where a SMILES comes first, the peptide text is derived from it. Bridges are numbered along the chain shown (N, C = ends). [ ]: non-standard residue; d: D form. Arg(NO2) = N=C(NCCC[C@H](N)C(=O)O)N[N+](=O)[O-]; Lys(Me3) = C[N+](C)(C)CCCC[C@H](N)C(=O)O; hArg = N=C(N)NCCCC[C@H](N)C(=O)O; tBuAla = CC(C)(C)C[C@H](N)C(=O)O; Cit = NC(=O)NCCC[C@H](N)C(=O)O; hLeu = CC(C)CC[C@H](N)C(=O)O; β3hS = N[C@@H](CO)CC(=O)O; Nle = CCCC[C@H](N)C(=O)O; Orn = NCCC[C@H](N)C(=O)O; Dab = NCC[C@H](N)C(=O)O; Nva = CCC[C@H](N)C(=O)O; Dap = NC[C@H](N)C(=O)O; βAla = NCCC(=O)O

Biological target: T1, Disintegrin and metalloproteinase domain-containing protein 8 (Homo sapiens, UniProt P78325)
T1 sequence (P78325 whole entry): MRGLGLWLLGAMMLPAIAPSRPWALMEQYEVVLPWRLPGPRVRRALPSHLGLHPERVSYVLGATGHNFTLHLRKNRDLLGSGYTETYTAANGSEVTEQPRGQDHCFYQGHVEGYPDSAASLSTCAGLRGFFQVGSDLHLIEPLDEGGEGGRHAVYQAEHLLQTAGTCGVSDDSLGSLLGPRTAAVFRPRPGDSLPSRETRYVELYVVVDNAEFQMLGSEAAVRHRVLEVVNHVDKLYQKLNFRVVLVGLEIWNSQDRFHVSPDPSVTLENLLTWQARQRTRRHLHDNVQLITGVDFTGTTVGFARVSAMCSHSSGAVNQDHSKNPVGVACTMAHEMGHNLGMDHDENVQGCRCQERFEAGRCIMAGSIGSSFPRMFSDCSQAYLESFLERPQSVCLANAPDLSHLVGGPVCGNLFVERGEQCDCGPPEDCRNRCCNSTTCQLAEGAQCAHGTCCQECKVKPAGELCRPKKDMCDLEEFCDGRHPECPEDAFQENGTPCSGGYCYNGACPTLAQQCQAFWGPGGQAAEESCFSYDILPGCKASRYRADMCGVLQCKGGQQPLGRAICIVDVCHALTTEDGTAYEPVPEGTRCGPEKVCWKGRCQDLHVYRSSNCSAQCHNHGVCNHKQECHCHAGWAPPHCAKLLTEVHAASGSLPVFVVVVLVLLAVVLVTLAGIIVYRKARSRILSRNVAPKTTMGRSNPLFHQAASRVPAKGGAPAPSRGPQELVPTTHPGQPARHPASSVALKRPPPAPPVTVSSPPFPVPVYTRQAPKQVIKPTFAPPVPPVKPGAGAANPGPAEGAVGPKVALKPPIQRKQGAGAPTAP
Experiment: Inhibition of ADAM8 (unknown origin) expressed in African green monkey COS7 cells co-expressing CD23 assessed as inhibition of CD23 shedding after 6 hrs by ELISA
Type: cell-based, COS-7
Procedure, shortened: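 COS7 cells co-transfected with CD23 and ADAM8 cDNA, seeded at 2 × 10^5 cells/well and exposed to peptide at 10 nM–10 μM for 6 h. Supernatant CD23 measured by sandwich ELISA: biotinylated anti-CD23 monoclonal antibody, 2 h at room temperature, streptavidin–HRP 1 h, TMB substrate, absorbance at 405 nm. Samples in duplicate against 400–12.5 units/mL standards. IC50 derived.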

SMILES | IC50 [nM]
CC(C)C[C@@H]1NC(=O)[C@H](CCCNC(=N)N)NC(=O)[C@H](CCCCN)NC(=O)[C@H](CC(=O)O)NC(=O)[C@H](CCCCN)NC(=O)C[C@@H](C(=O)O)NC1=O (KDKRLD-OH; lactam N-6) | 420
CC(C)C[C@@H]1NC(=O)[C@H](CCCNC(=N)N)NC(=O)[C@H](CCCCN)NC(=O)[C@H](CC(=O)O)NC(=O)[C@H](CCCCN)NC(=O)[C@H](CO)NC1=O (cyclo(DKRLSK)) | 240
CC(C)C[C@@H]1NC(=O)[C@H](CCCNC(=N)N)NC(=O)[C@H](CCCCN)NC(=O)[C@H](CC(=O)O)NC(=O)[C@H](CCCCN)NC(=O)C[C@H](CO)NC1=O (cyclo(DKRL[β3hS]K)) | 157
CCCC[C@@H]1NC(=O)[C@H](CCCNC(=N)N)NC(=O)[C@H](CCCCN)NC(=O)[C@H](CC(=O)O)NC(=O)[C@H](CCCCN)NC(=O)CCNC1=O (cyclo(DKR[Nle][βAla]K)) | 378
CCC[C@@H]1NC(=O)[C@H](CCCNC(=N)N)NC(=O)[C@H](CCCCN)NC(=O)[C@H](CC(=O)O)NC(=O)[C@H](CCCCN)NC(=O)CCNC1=O (cyclo(DKR[Nva][βAla]K)) | 452
CC(C)CC[C@@H]1NC(=O)[C@H](CCCNC(=N)N)NC(=O)[C@H](CCCCN)NC(=O)[C@H](CC(=O)O)NC(=O)[C@H](CCCCN)NC(=O)C[C@H](CO)NC1=O (cyclo(DKR[hLeu][β3hS]K)) | 142
CC(C)C[C@@H]1NC(=O)[C@H](CCCNC(=N)N)NC(=O)[C@H](CCN)NC(=O)[C@H](CC(=O)O)NC(=O)[C@H](CCCCN)NC(=O)CCNC1=O (cyclo(D[Dab]RL[βAla]K)) | > 5000
CC(C)C[C@@H]1NC(=O)[C@H](CCCNC(=N)N)NC(=O)[C@H](CCCC[N+](C)(C)C)NC(=O)[C@H](CC(=O)O)NC(=O)[C@H](CCCCN)NC(=O)CCNC1=O (cyclo(D[Lys(Me3)]RL[βAla]K)) | > 10000
CC(C)C[C@@H]1NC(=O)[C@H](CCCNC(=N)N[N+](=O)[O-])NC(=O)[C@H](CCCCN)NC(=O)[C@H](CC(=O)O)NC(=O)[C@H](CCCCN)NC(=O)C[C@H](CO)NC1=O (cyclo([Arg(NO2)]L[β3hS]KDK)) | 1240
CC(C)C[C@@H]1NC(=O)[C@H](CCCNC(=N)N[N+](=O)[O-])NC(=O)[C@H](CCCCN)NC(=O)[C@H](CC(=O)O)NC(=O)[C@H](CCCCN)NC(=O)CCNC1=O (cyclo([Arg(NO2)]L[βAla]KDK)) | 2350
CC(C)C[C@@H]1NC(=O)[C@H](CCCNC(N)=O)NC(=O)[C@H](CCCCN)NC(=O)[C@H](CC(=O)O)NC(=O)[C@H](CCCCN)NC(=O)CCNC1=O (cyclo([Cit]L[βAla]KDK)) | 890

Continued, values first:

IC50 [nM] | SMILES
1650 | CC(C)C[C@@H]1NC(=O)[C@H](CCCNC(=N)N)NC(=O)[C@H](CCCCN)NC(=O)[C@H](CC(=O)O)NC(=O)[C@H](CCCCN)NC(=O)CCNC1=O (cyclo(DKRL[βAla]K))
220 | CC(C)CC[C@@H]1NC(=O)[C@H](CCCNC(=N)N)NC(=O)[C@H](CCCCN)NC(=O)[C@H](CC(=O)O)NC(=O)[C@H](CCCCN)NC(=O)CCNC1=O (cyclo(DKR[hLeu][βAla]K))
256 | CC(C)(C)C[C@@H]1NC(=O)[C@H](CCCNC(=N)N)NC(=O)[C@H](CCCCN)NC(=O)[C@H](CC(=O)O)NC(=O)[C@H](CCCCN)NC(=O)CCNC1=O (cyclo(DKR[tBuAla][βAla]K))
368 | CC(C)C[C@@H]1NC(=O)[C@H](CCCCNC(=N)N)NC(=O)[C@H](CCCCN)NC(=O)[C@H](CC(=O)O)NC(=O)[C@H](CCCCN)NC(=O)C[C@H](CO)NC1=O (cyclo(DK[hArg]L[β3hS]K))
> 5000 | CC(C)C[C@@H]1NC(=O)[C@H](CCCNC(=N)N)NC(=O)[C@H](CN)NC(=O)[C@H](CC(=O)O)NC(=O)[C@H](CCCCN)NC(=O)CCNC1=O (cyclo(D[Dap]RL[βAla]K))
> 5000 | CC(C)C[C@@H]1NC(=O)[C@H](CCCNC(=N)N)NC(=O)[C@H](CCCN)NC(=O)[C@H](CC(=O)O)NC(=O)[C@H](CCCCN)NC(=O)CCNC1=O (cyclo(D[Orn]RL[βAla]K))
192 | CC(C)C[C@@H]1NC(=O)[C@H](CCCNC(N)=O)NC(=O)[C@H](CCCCN)NC(=O)[C@H](CC(=O)O)NC(=O)[C@H](CCCCN)NC(=O)C[C@H](CO)NC1=O (cyclo([Cit]L[β3hS]KDK))
